Test results: ChEMBL document CHEMBL4251542, “Discovery of cyclopropyl chromane-derived pyridopyrazine-1,6-dione γ-secretase modulators with robust central efficacy” (Medchemcomm, 2017)

How the values were obtained:
[1] = Apparent intrinsic clearance in human liver microsomes; type: ADME, microsome; details: read-out: CLH
Gamma-secretase = experiment: Modulation of gamma-secretase (unknown origin) expressed in CHO cells co-expressing human wild type APP assessed as reduction in amyloid beta 42 levels after 24 hrs by ELISA; type: cell-based
MDR1 (P-gp), human = experiment: in vitro; details: dog, MDCK-MDR1;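 note: transwell permeability assay, efflux ratio of apparent permeability, compound tested at 2 µM over 5 h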
[2] = Total Cmax in Sprague-Dawley rat at 300 mg/kg administered via oral gavage measured at 1 to 24 hrs post dose; type: ADME, organism-based; set-up: dose 300 mg/kg, route oral; details: in vivo
[3] = Cardiotoxicity in Wistar rat langendorff isolated heart model assessed as decrease in contractility perfused for 5 mins measured for 1 min; type: toxicity, tissue-based
Rattus norvegicus [4] = experiment: Unbound Cmax in Sprague-Dawley rat at 300 mg/kg administered via oral gavage measured at 1 to 24 hrs post dose; type: ADME, organism-based; details: in vivo
Rattus norvegicus [5] = experiment: Toxicity in Sprague-Dawley rat assessed as lethality at 300 mg/kg administered via oral gavage; type: organism-based; details: in vivo
[6] = Cardiotoxicity in Wistar rat langendorff isolated heart model assessed as decrease in perfusion pressure perfused for 5 mins measured for 1 min; type: toxicity, tissue-based
[7] = Cardiotoxicity in Wistar rat langendorff isolated heart model assessed as decrease in left ventricle pressure perfused for 5 mins measured for 1 min; type: toxicity, tissue-based
Rattus norvegicus [8] = experiment: Toxicity in Sprague-Dawley rat assessed as lethality at 30 mg/kg administered via oral gavage; type: organism-based; details: in vivo
Method in brief: (§1)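 Single escalating oral gavage doses given to Sprague-Dawley rats, 3 per sex per dose. Suspension in 0.5% methylcellulose with 0.1% Polysorbate 80, dosed at 10 mL/kg. Clinical signs watched continuously for the first several hours and/or intermittently through the dosing day. Plasma drug levels sampled at 1, 4, 8 and 24 h post-dose. Lethality scored per group of 6.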

[9] = Total Cmax in Sprague-Dawley rat at 30 mg/kg administered via oral gavage measured at 1 to 24 hrs post dose; type: ADME, organism-based; set-up: dose 30 mg/kg, route oral; details: in vivo
Method in brief: (§2)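 Single escalating oral gavage doses given to Sprague-Dawley rats, 3/sex/dose. Suspension in 0.5% methylcellulose with 0.1% Polysorbate 80, dosed at 10 mL/kg. […] Clinical signs also monitored.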

[10] = Ratio of IC50 for decrease in contractility of Wistar rat langendorff isolated heart model to fCmax in Sprague-Dawley rat at 30 mg/kg administered via oral gavage; type: organism-based; details: in vivo
Rattus norvegicus [11] = experiment: Unbound Cmax in Sprague-Dawley rat at 30 mg/kg administered via oral gavage measured at 1 to 24 hrs post dose; type: ADME, organism-based; details: in vivo; method in brief: as §2
[12] = Fraction unbound in rat plasma; type: ADME, cell-free
[13] = Unbound brain concentration in Sprague-Dawley rat at 10 mg/kg, po; type: ADME, organism-based; details: in vivo
[14] = Half life in rat at 1 mg/kg, iv; type: ADME, organism-based; details: in vivo
[15] = Clearance in rat at 1 mg/kg, iv; type: ADME, organism-based; details: in vivo
Rattus norvegicus [16] = experiment: Reduction of amyloid beta 42 levels in Sprague-Dawley rat at unbound brain concentration administered 10 mg/kg, po by DELFIA analysis relative to control; type: functional
Rattus norvegicus [17] = experiment: Reduction of amyloid beta 42 levels in Sprague-Dawley rat at 40 mg/kg, po measured at 4 hrs by DELFIA analysis relative to control; type: functional; set-up: scale not given: the % may be the effect or the level left
Method in brief: (§3)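 Male Sprague-Dawley rats (254-326 g) dosed orally with vehicle or 10 or 40 mg/kg. Brains taken at 1, 4, 8, 11, 16 and 20 h post-dose, 4 rats per group. Homogenized in 0.4% DEA/50 mM NaCl, held overnight at 4 °C, spun at 135,000xg for 1 h. Supernatant cleaned by solid-phase extraction and concentrated; Aβ42 read by DELFIA as % change vs vehicle.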

[18] = Unbound brain concentration in Sprague-Dawley rat at 40 mg/kg, po; type: ADME, organism-based; details: in vivo
[19] = Ratio of drug level in brain to plasma in rat at 5 mg/kg, sc measured at 1 to 7 hrs; type: ADME, organism-based; details: brain and plasma, read-out: BPR
[20] = Oral bioavailability in rat at 5 mg/kg; type: ADME, organism-based; details: in vivo
Rattus norvegicus [21] = experiment: Reduction of amyloid beta 42 levels in Sprague-Dawley rat at 10 mg/kg, po measured at 4 hrs by DELFIA analysis relative to control; type: functional; set-up: scale not given: the % may be the effect or the level left; method in brief: as §3
[22] = Fraction unbound in rat brain; type: ADME, tissue-based
Rattus norvegicus [23] = experiment: Unbound Cmax in Sprague-Dawley rat at 100 mg/kg administered via oral gavage measured at 1 to 24 hrs post dose; type: ADME, organism-based; details: in vivo; method in brief: as §2
[24] = Ratio of IC50 for decrease in contractility of Wistar rat langendorff isolated heart model to fCmax in Sprague-Dawley rat at 100 mg/kg administered via oral gavage; type: organism-based; details: in vivo
Rattus norvegicus [25] = experiment: Toxicity in Sprague-Dawley rat assessed as lethality at 100 mg/kg administered via oral gavage; type: organism-based; details: in vivo; method in brief: as §1
[26] = Total Cmax in Sprague-Dawley rat at 100 mg/kg administered via oral gavage measured at 1 to 24 hrs post dose; type: ADME, organism-based; set-up: dose 100 mg/kg, route oral; details: in vivo; method in brief: as §2

Row | Structure (SMILES) | microsomal CLint [1] [µL/min/mg] | IC50 (Gamma-secretase) [nM] | efflux ratio at 5 h, 2 µM (MDR1 (P-gp), human) | also measured
1 | Cc1cn(-c2ccc3n(c2=O)CCN(C[C@@]24C[C@@H]2C(C)(C)Oc2ccc(OC(F)(F)F)cc24)C3=O)cn1 | 42.4 | 5.1 | 2.1 | Cmax [2]: 60.9 µM; IC50 at 5 min [3]: > 30000 nM; fCmax (Rattus norvegicus [4]): 670 nM; Activity (Rattus norvegicus [5]): Non-Toxic; EC50 at 5 min [6]: > 30000 nM; IC50 at 5 min [7]: > 30000 nM
2 | Cc1cn(-c2ccc3n(c2=O)CCN([C@@H](C)C2=CC(C)(C)Oc4ccc(C(F)(F)F)cc42)C3=O)cn1 | 14.3 | 4.9 | 1.9 | Activity (Rattus norvegicus [8]): Toxic; IC50 at 5 min [3]: 1360 nM; EC50 at 5 min [6]: 576 nM; Cmax [9]: 5.84 µM; IC50 at 5 min [7]: 1030 nM; Ratio [10]: 6.6; fCmax (Rattus norvegicus [11]): 205 nM
3 | Cc1cn(-c2ccc3n(c2=O)CCN([C@H](C)C2=CC(C)(C)Oc4ccc(C(F)(F)F)cc42)C3=O)cn1 | 242 | 801 | 1.8 | –
4 | Cc1cn(-c2ccc3n(c2=O)CCN(C[C@@]24C[C@@H]2COc2ccc(Cl)cc24)C3=O)cn1 | 43.9 | 63 | 1.8 | –
5 | Cc1cn(-c2ccc3n(c2=O)CCN(C[C@@]24C[C@@H]2C(C)(C)Oc2ccc(C(F)(F)F)cc24)C3=O)cn1 | 34.5 | – | – | Cmax [2]: 90.4 µM; fraction unbound [12]: 0.018; Drug uptake(free) [13]: 11 nM; half-life [14]: 1.6 h; IC50 at 5 min [3]: > 30000 nM; clearance [15]: 26.4 mL/min/kg; fCmax (Rattus norvegicus [4]): 1620 nM; %max (Rattus norvegicus [16]): 40%; Activity (Rattus norvegicus [5]): Non-Toxic; EC50 at 5 min [6]: > 30000 nM; Activity (Rattus norvegicus [17]): 62%; Drug uptake(free) [18]: 67 nM; Kp [19]: 0.76; bioavailability [20]: 67%; Activity (Rattus norvegicus [21]): 40%; IC50 at 5 min [7]: > 30000 nM; fraction unbound [22]: 0.0054
6 | Cc1cn(-c2ccc3n(c2=O)CCN([C@@H](C)C2=CC(C)(C)Oc4ccc(OC(F)(F)F)cc42)C3=O)cn1 | 25.7 | 6 | 1.9 | fCmax (Rattus norvegicus [23]): 620 nM; IC50 at 5 min [3]: 2480 nM; Ratio [24]: 4; EC50 at 5 min [6]: 1370 nM; Activity (Rattus norvegicus [25]): Toxic; IC50 at 5 min [7]: 1620 nM; Cmax [26]: 17.7 µM
7 | Cc1cn(-c2ccc3n(c2=O)CCN(CC2CCOc4ccc(C(F)(F)F)cc42)C3=O)cn1 (stereo unspecified) | 37.6 | 322 | 1.9 | –
8 | Cc1cn(-c2ccc3n(c2=O)CCN(C[C@]24C[C@H]2COc2ccc(C(F)(F)F)cc24)C3=O)cn1 | 70.5 | 129 | 1.9 | –
9 | COc1ccc2c(c1)[C@]1(CN3CCn4c(ccc(-n5cnc(C)c5)c4=O)C3=O)C[C@@H]1CO2 | 33.7 | 181 | 2.2 | –

The next lines start with results.

Row | microsomal CLint [1] [µL/min/mg] | IC50 (Gamma-secretase) [nM] | efflux ratio at 5 h, 2 µM (MDR1 (P-gp), human) | Structure (SMILES) | also measured
10 | 14.6 | 52 | 1.7 | Cc1cn(-c2ccc3n(c2=O)CCN(C[C@@]24C[C@@H]2COc2cc(C(F)(F)F)ccc24)C3=O)cn1 | –
11 | 37.9 | 5.6 | 2.4 | Cc1cn(-c2ccc3n(c2=O)CCN(C[C@@]24C[C@@H]2COc2ccc(C(F)(F)F)cc24)C3=O)cn1 | –
12 | – | 53 | 1.9 | Cc1cn(-c2ccc3n(c2=O)CCN(CC2=CC(C)(C)Oc4ccc(Cl)cc42)C3=O)cn1 | –
13 | 108 | 30 | 1.7 | Cc1cn(-c2ccc3n(c2=O)CCN(CC2=CCOc4ccc(C(F)(F)F)cc42)C3=O)cn1 | –
14 | 47.8 | 13 | 2 | Cc1cn(-c2ccc3n(c2=O)CCN(CC2=CC(C)(C)Oc4ccc(C(F)(F)F)cc42)C3=O)cn1 | –
